Laboratory results as given in ChEMBL document CHEMBL1667769, “Sodium [2'-[(cyclopropanecarbonyl-ethyl-amino)-methyl]-4'-(6-ethoxy-pyridin-3-yl)-6-methoxy-biphenyl-3-yl]-acetate (AM432): a potent, selective prostaglandin D2 receptor antagonist” (Bioorg Med Chem Lett, 2011).

Columns and labels:
[1] = target: T1, Prostaglandin D2 receptor 2 (Homo sapiens, UniProt Q9Y5Y4); test: Displacement of [3H]PGD2 from human CRTh2 receptor expressed in 293 cells by liquid scintillation counting; assay type: cell-based, HEK293
T1 sequence (Q9Y5Y4 whole entry): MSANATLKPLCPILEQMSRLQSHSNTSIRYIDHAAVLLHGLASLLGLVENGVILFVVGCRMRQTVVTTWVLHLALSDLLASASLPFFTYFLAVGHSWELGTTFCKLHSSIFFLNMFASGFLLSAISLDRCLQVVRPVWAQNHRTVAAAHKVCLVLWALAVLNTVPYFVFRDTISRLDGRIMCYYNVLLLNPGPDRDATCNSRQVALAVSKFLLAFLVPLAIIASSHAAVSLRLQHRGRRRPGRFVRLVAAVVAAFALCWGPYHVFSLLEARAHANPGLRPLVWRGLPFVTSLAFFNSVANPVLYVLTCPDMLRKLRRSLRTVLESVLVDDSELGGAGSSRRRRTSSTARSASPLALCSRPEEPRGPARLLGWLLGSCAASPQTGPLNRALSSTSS
Outline: (§1)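 Membranes from 293 cells stably expressing human DP₂ incubated with [³H]-PGD₂ and increasing compound concentrations. Membranes harvested and washed; bound [³H]-PGD₂ counted. IC₅₀ taken as concentration giving 50% inhibition of binding. Run without and with 0.2% human serum albumin. Values averaged from three experiments (five for the lead).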

[2] = target: T1, Prostaglandin D2 receptor 2; test: Displacement of [3H]PGD2 from human CRTh2 receptor expressed in 293 cells by liquid scintillation counting in presence of 0.2 % HSA; assay type: cell-based, HEK293; outline: as §1

| Structure (SMILES) | IC50 [1] [nM] | IC50 [2] [nM] |
| --- | --- | --- |
| CCN(Cc1cc(NS(=O)(=O)c2ccc(Cl)cc2)ccc1-c1cc(CC(=O)O)ccc1OC)C(=O)OCc1ccccc1 | 3 | 90 |
| CCN(Cc1cc(S(C)(=O)=O)ccc1-c1cc(CC(=O)O)ccc1OC)C(=O)OCc1ccccc1 | 5 | 7 |
| CCN(Cc1cc(C(=O)O)ccc1-c1cc(CC(=O)O)ccc1OC)C(=O)OCc1ccccc1 | 8 | 254 |

Other lines, results leading:

| IC50 [1] [nM] | IC50 [2] [nM] | Structure (SMILES) |
| --- | --- | --- |
| 1 | 9 | CCN(Cc1cc(F)ccc1-c1cc(CC(=O)O)ccc1OC)C(=O)OCc1ccccc1 |
| 9 | 60 | CCN(Cc1cc(-c2ccc(F)cn2)ccc1-c1cc(CC(=O)O)ccc1OC)C(=O)C1CC1 |
